TNAP inh hiacc – inhibitors of human TNAP at high phosphate acceptor concentration; P05186; purified TNAP, CDP-star luminescence, 1 M DEA; inhibition, % at 20 µM; 200,000 tested, 0.03% active; AID 1135;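 active = over 50% inhibition of tissue-nonspecific alkaline phosphatase at 20 µM in the single-dose screen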
TNAP inh no acc – TNAP (human) inhibition, acceptor-free conditions; P05186; inhibition, % at 20 µM; purified TNAP, CDP-star luminescence, 30 min; 200,000 tested, 0.26% active;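 active = tissue-nonspecific alkaline phosphatase inhibition above about 50% at 20 µM in the single-dose screen, limit read from the data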
TNAP act hi DEA – TNAP (human) activation, high acceptor; P05186; purified TNAP, CDP-star luminescence, 1 M DEA, 30 min; stronger effect = higher value; 0 = EDTA background, 1 = DMSO-only activity; activation factor at 20 µM; 200,000 tested, under 10 active;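 active = activation factor at least 2 at 20 µM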
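system = human TNAP | amount = enzyme diluted 1/800 final | reagent = 100 µM CDP-star substrate | signal = luminescent substrate turnover signal | dosing = one dose, 20 µM | benchmarks = EDTA negative control, DMSO positive control | measure = activation factor | timing = 30 min reaction, room temperature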
ABCB6 inh MLPCN – blocks the human ABCB6 transporter; K562-ABCB6 porphyrin accumulation, flow cytometry, 1 h; stronger effect = lower value; 360,000 tested, 0.19% active; fluorescence ratio to DMSO, % at 10 µM; Q9NP58;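 active = fluorescence ratio to DMSO below 75%, the collection mean minus 3 SD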;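 also: signal is porphyrin accumulated inside mitochondria; lower ratio means ABCB6 inhibition with less porphyrin fluorescence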
CHT allo act – human CHT allosteric activation. CHT-expressing cells, membrane potential dye, choline EC20; stronger effect = higher value; LV-AA mutant CHT in HEK293 cells. B-score at 10 µM. 310,000 tested, 0.49% active. AID 488977;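 active = initial fluorescence not abnormally high and integrated response B-score, plate-corrected, over 3 SD above library mean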
CHT block – inhibitors of human choline transporter CHT | CHT-expressing cells, membrane potential dye, choline response; stronger effect = lower value | B-score at 10 µM | 310,000 tested, 0.86% active;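 active = B-score over 3 SD under the library average, and starting fluorescence ratio not unusually high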;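 also: choline stimulus applied at its EC90 after an EC20 pre-addition; B-score computed on integrated fluorescence ratio after choline addition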
CHT inh conf – confirmation of human choline transporter CHT inhibitors. shares compounds with CHT block. CHT-expressing cells, choline membrane potential dye; LV-to-AA substituted CHT, HEK293 cells. CHT activity remaining % of control (stronger effect = lower value), % at 10 µM. 2,400 tested, 70% active. AID 493221;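 active = choline transporter activity left, mean of duplicates at 10 µM, below buffer-only control mean minus 3 SD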;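 also: depolarization triggered by choline at its EC90 following an EC20 pre-addition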
HEK293 CHT ctr – activity in parental HEK293 cells lacking CHT. membrane potential dye, choline response; active = decrease or increase beyond buffer ±3SD. 2,400 tested, 4% active. shares compounds with CHT block. AID 493222. membrane potential ratio readout (active if shifted either direction beyond buffer ±3SD; no single direction) at 10 µM;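 also: parental cells lack the transporter so any hit is non-specific; ratio is peak minus trough fluorescence over baseline after EC90 choline challenge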
Of the large screens only hits and unclear results are named; the others gave an inactive call (follow-up assays come after a bar, where shown). An excerpt weighted towards active compounds, which were near 1.4% of everything screened.

Cc1ccc2nc(SCC(=O)NNC(=O)c3ccccc3)[nH]c2c1	none
Cc1nc(SC2CC(=O)N(c3cc(Cl)cc(Cl)c3)C2=O)nc2c1CCCC2 (configuration not stated)	CHT block -9.2 | CHT inh conf 57% | HEK293 CHT ctr inactive
CC(C(=O)NC1CCCCCC1)N(c1ccccc1)S(C)(=O)=O (configuration not stated)	CHT block -11.6 | CHT inh conf inactive | HEK293 CHT ctr inactive
C=CCn1cc(C(=O)NCCCN(CC)CC)c(=O)c2cc(S(=O)(=O)N3CCC(C)CC3)ccc21	CHT block -8.6 (no result: TNAP inh hiacc, TNAP inh no acc, TNAP act hi DEA) | CHT inh conf 26% | HEK293 CHT ctr inactive
CC1CCN(CC(=O)Nc2cccc(C(=O)Nc3cccc(C(F)(F)F)c3)c2)CC1	CHT block -6.4 | CHT inh conf 44% | HEK293 CHT ctr inactive
CCSc1nnc(Cc2cc(=O)[nH]c(=O)[nH]2)n1-c1cc(C)ccc1C	none
CCOC(=O)c1cccc(Nc2ncnc3ccccc23)c1	CHT block -8.18 | CHT inh conf 24.9% | HEK293 CHT ctr inactive
CCc1ccc(N=c2c([N+](=O)[O-])nn(-c3ccc4c(c3)OCCO4)n2O)cc1	CHT block -6.29 | CHT inh conf 68.8% | HEK293 CHT ctr inactive
CN(C)S(=O)(=O)c1ccc(C(=O)Nc2ccccc2C(=O)NCCCN2CCOCC2)cc1	none (no result: TNAP inh hiacc, TNAP inh no acc, TNAP act hi DEA, CHT allo act, CHT block)
O=C(c1ccc(Cl)c(S(=O)(=O)N2CCCC2)c1)N1CCN(c2ccccc2)CC1	CHT block -6.02 | CHT inh conf 42.3% | HEK293 CHT ctr inactive
CC1(C(=O)NS(=O)(=O)c2ccc(Cl)s2)CCN1C(=O)C1CCCCC1 (configuration not stated)	none (no result: TNAP inh hiacc, TNAP inh no acc, TNAP act hi DEA, CHT allo act, CHT block)
Cc1ccc([C@H]2C[C@H](O)[C@@H](n3cc(C4CC4)nn3)CN2C(=O)C2CCCCC2)cc1	none (no result: TNAP inh hiacc, TNAP inh no acc, TNAP act hi DEA, CHT allo act, CHT block)
CCOC(=O)N1CCN(C(=O)c2oc3ccc(S(=O)(=O)N4CCCCCC4)cc3c2C)CC1	CHT block -6.18 | CHT inh conf 67.2% | HEK293 CHT ctr inactive
O=C(c1ccc(O)cc1)c1ccc(Cl)cc1	CHT block -5.99 | CHT inh conf 50.0% | HEK293 CHT ctr inactive
Oc1cccc(-c2nc3ccccc3s2)c1	none
CCCCn1c(Nc2ccc(OC)cc2)nc2ccccc21	none (no result: TNAP inh hiacc, TNAP inh no acc, TNAP act hi DEA)
C/C(=N\OCC(=O)Nc1ccccc1C(=O)O)c1cccs1	CHT block -6.2 | CHT inh conf 44% | HEK293 CHT ctr inactive
CCOC(=O)c1ccc(N=C2SC(C(=O)Nc3ccc(C(=O)O)cc3)CC(=O)N2Cc2cccs2)cc1 (configuration not stated)	none
COC(=O)N(C)C[C@@H]1OCc2cn(nn2)CCCC(=O)N([C@@H](C)CO)C[C@H]1C	none (no result: TNAP inh hiacc, TNAP inh no acc, TNAP act hi DEA, CHT allo act, CHT block)
O=C(CCc1ccccc1)NNC(=S)NC(=O)c1ccc(Cl)cc1	CHT block -5.7 (no result: ABCB6 inh MLPCN) | CHT inh conf 70% | HEK293 CHT ctr inactive
CCCCn1nc2cc(C(=O)NC3CCCc4ccccc43)ccc2c1OCC (configuration not stated)	CHT block -9.6 | CHT inh conf 21% | HEK293 CHT ctr inactive
Cc1cc[n+](Cc2ccccc2)c(N)c1	none (no result: TNAP inh hiacc, TNAP inh no acc, TNAP act hi DEA)
C[C@H]1C(=O)N(C)CCN1Cc1cn(C)nc1-c1ccc(Oc2ccccc2)cc1	none
CCn1c(SCc2nc(-c3ccccc3)no2)nnc1-c1ccco1	CHT block -5.2 | CHT inh conf 55% | HEK293 CHT ctr inactive
CCOC(=O)C1(C)CCN1C(=O)c1cccc(C(F)(F)F)c1 (configuration not stated)	none (no result: TNAP inh hiacc, TNAP inh no acc, TNAP act hi DEA, CHT allo act, CHT block)
c1ccc(Sc2ncnc3ccccc23)cc1	CHT block -5 (no result: TNAP inh hiacc, TNAP inh no acc, TNAP act hi DEA) | CHT inh conf inactive | HEK293 CHT ctr inactive
Cn1c(-c2ccccc2O)cc2ccccc21	CHT block -8.1 | CHT inh conf 51% | HEK293 CHT ctr inactive
